The IC50 is the concentration needed to halve the response being measured. High values mean weaker potency, low ones greater potency. One may read the Papp as a coefficient for how fast a substance crosses the barrier. The low end stands for slow passage, the high end for fast passage.

We go through 26 compounds from ChEMBL document CHEMBL1146016, “Synthesis and structure-activity relationships of 3,4-diaminocyclobut-3-ene-1,2-dione CXCR2 antagonists” (Bioorg Med Chem Lett, 2006).

Molecules are shown by their SMILES.

Data set [1] deals with T1, C-X-C chemokine receptor type 2 (Homo sapiens, UniProt P25025).
T1 sequence (P25025 whole entry): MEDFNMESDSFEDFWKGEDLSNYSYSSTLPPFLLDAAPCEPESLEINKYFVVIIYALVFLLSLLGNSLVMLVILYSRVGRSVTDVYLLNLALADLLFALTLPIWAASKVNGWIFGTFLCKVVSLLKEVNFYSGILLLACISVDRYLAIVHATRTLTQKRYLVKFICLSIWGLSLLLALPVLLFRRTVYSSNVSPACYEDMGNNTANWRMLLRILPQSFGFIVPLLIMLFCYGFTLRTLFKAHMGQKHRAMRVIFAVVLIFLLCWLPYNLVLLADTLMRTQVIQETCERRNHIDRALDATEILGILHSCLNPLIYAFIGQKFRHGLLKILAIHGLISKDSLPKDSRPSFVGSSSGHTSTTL
Put plainly: Displacement of [125I]IL8 from human CXCR2 expressed in CHO cells. Type of data set: cell-based. In general terms: In a radioligand displacement assay an active substance lowers the binding of a labelled ligand.

A short description of data set [2]: Metabolic stability in rat liver microsome after 30 min at 37 degreeC. It counts as ADME. The settings on record: liver microsomes, read-out: Stability. A digest of the protocol:
(§1)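 Liver microsomes (human or rat) incubated with compound at 1 µM final for 30 min at 37 °C in 100 mM potassium phosphate pH 7.4 with 1 mM β-NADPH; reported as percent parent remaining; means ± SD of two or more measurements.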
(Liver microsomes are a subcellular fraction often used to study metabolism.)

A short description of data set [3]: Permeability across Caco-2 cell membrane. Type of data set: ADME, cell-based. The settings on record: human. In outline:
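Caco-2 monolayers in a commercial HTS Caco-2 system run per kit instructions; apicalto-basolateral apparent permeability (nm/s), binned as low or high predicted absorption; means ± SD of two or more measurements.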
On the technique in general: Caco-2 cells form a polarised layer with tight junctions and transporters.

Data set [4] can be described thus: Metabolic stability in human liver microsome after 30 min at 37 degreeC. Type of data set: ADME. The settings on record: liver microsomes, read-out: Stability. In outline: as §1

On to `O=c1c(O)c(Nc2ccc([N+](=O)[O-])cc2O)/c1=N/c1ccccc1`, for which the half-inhibitory concentration (IC50) in data set [1] came to 36 nM.

In the case of `CC(C)/N=c1\c(O)c(O)\c1=N/c1cccc(C(=O)N(C)C)c1O`, the 50% inhibitory concentration (IC50) in data set [1] amounted to 10 nM. Compared with the last compound, the IC50 is about 3.6-fold lower.

With `CCC(CC)/N=c1\c(O)c(O)\c1=N/c1cccc(C(=O)N(C)C)c1O`, the figures for the remaining at 0.5 h in data set [2] and in data set [4] were 75% and 82%, respectively. In data set [3], this compound registered a Papp of 12 ×10⁻⁶ cm/s.

Compound `CN(C)C(=O)c1cc(Cl)cc(/N=c2\c(O)c(O)\c2=N/c2ccccc2)c1O` showed a half-inhibitory concentration (IC50) in data set [1] of 2 nM.

Consider `N#Cc1ccc(O)c(Nc2c(O)c(=O)/c2=N\c2ccccc2)c1`, for which, in data set [1], the IC50 worked out at 74 nM. This IC50 is about 37-fold higher than that of the compound before.

`O=c1c(O)c(Nc2cc([N+](=O)[O-])ccc2O)/c1=N/c1ccccc1`: the concentration for half-maximal inhibition (IC50) in data set [1] is 56 nM.

In data set [1], `CN(C)C(=O)c1cccc(/N=c2\c(O)c(O)\c2=N/[C@@H]2CCc3ccccc32)c1O` showed an IC50 of 548 nM.

In turn, `COC(=O)c1cccc(/N=c2\c(O)c(O)\c2=N/c2ccccc2)c1O` displayed a 50% inhibitory concentration (IC50) in data set [1] of 53 nM.

The compound `CCNC(=O)c1cccc(/N=c2\c(O)c(O)\c2=N/c2ccccc2)c1O` showed a 50% inhibitory concentration (IC50) in data set [1] of 65 nM.

The compound `CN(C)C(=O)c1cccc(/N=c2\c(O)c(O)\c2=N/CCc2ccccc2)c1O` yielded an IC50 in data set [1] of 926 nM.

In turn, `CN(C)C(=O)c1cccc(/N=c2\c(O)c(O)\c2=N/C2CCOCC2)c1O` returned a 50% inhibitory concentration (IC50) in data set [1] of 171 nM.

In data set [1], `CNC(=O)c1cccc(/N=c2\c(O)c(O)\c2=N/c2ccccc2)c1O` showed an IC50 of 22 nM.

Take `CN(C)C(=O)c1cccc(/N=c2/c(N(C)c3ccccc3)c(O)c2=O)c1O`: the IC50 in data set [1] was determined as 7200 nM.

On to `O=c1c(O)c(Nc2ccc([N+](=O)[O-])cc2)/c1=N/c1ccccc1`, for which the IC50 in data set [1] worked out at 8600 nM.

Compound `CN(C)C(=O)c1cccc(/N=c2\c(O)c(O)\c2=N/C2CCCCC2)c1O` had a half-maximal inhibitory concentration (IC50) in data set [1] of 10 nM.

`O=c1c(O)c(Nc2ccccc2)/c1=N/c1ccccc1O` gave a 50% inhibitory concentration (IC50) in data set [1] of 476 nM.

The compound `O=C(O)c1ccc(/N=c2\c(O)c(O)\c2=N/c2ccccc2)c(O)c1` showed an IC50 in data set [1] of 3100 nM.

With `CN(C)C(=O)c1cccc(/N=c2\c(O)c(O)\c2=N/C(C)(C)C)c1O`, the IC50 in data set [1] was determined as 14 nM.

In the case of `O=C(O)c1cccc(/N=c2\c(O)c(O)\c2=N/c2ccccc2)c1O`, the IC50 in data set [1] was 1000 nM. Compared with the last compound, the IC50 is about 71-fold higher.

Compound `NC(=O)c1cccc(/N=c2\c(O)c(O)\c2=N/c2ccccc2)c1O` had an IC50 in data set [1] of 34 nM.

For `N#Cc1ccc(Nc2c(O)c(=O)/c2=N\c2ccccc2)c(O)c1`, the IC50 in data set [1] was 3 nM.

`CN(c1ccccc1O)c1c(Nc2ccccc2)c(=O)c1=O` had a 50% inhibitory concentration (IC50) in data set [1] of 28600 nM.

Consider `CN(C)C(=O)c1cccc(/N=c2\c(O)c(O)\c2=N/C2CCCC2)c1O`, for which the remaining at 0.5 h in data set [2] worked out at 56%; in data set [4] it was 72%. For the same compound, in data set [3], the Papp was 10.1 ×10⁻⁶ cm/s. Further, the IC50 in data set [1] was 8 nM.

Regarding `CN(C)C(=O)c1cccc(/N=c2\c(O)c(O)\c2=N/c2ccccc2)c1O`, the remaining at 0.5 h in data set [2] was determined as 67%; in data set [4], 64%. In data set [3], this compound showed an apparent permeability coefficient (Papp) of 2.4 ×10⁻⁶ cm/s. The compound further yielded a half-maximal inhibitory concentration (IC50) in data set [1] of 2 nM.

As for `O=C(NCc1ccccc1)c1cccc(Nc2c(O)c(=O)/c2=N\c2ccccc2)c1O`, the concentration for half-maximal inhibition (IC50) in data set [1] worked out at 139 nM.

In data set [1], `CN(C)C(=O)c1cccc(/N=c2\c(O)c(O)\c2=N/Cc2ccco2)c1O` registered a half-inhibitory concentration (IC50) of 41 nM.
